Measured values: ChEMBL document CHEMBL4513216, “Probing the Open Global Health Chemical Diversity Library for Multistage-Active Starting Points for Next-Generation Antimalarials” (ACS Infect Dis, 2020)

Assay: Toxicity liver stage against HepG2, at 10uM
Format: cell-based
Design: test concentration 10 uM, cell line HepG2-A16-CD81EGFP
Conditions: human, HepG2-A16-CD81EGFP cells; read-out: INHIBITION
In short: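 Uninfected HepG2-A16-CD81EGFP cells, 3 × 10^3 per well, 1536-well, plated on prespotted compound at 10 μM final, parasite-free screening media added to match infected plates; puromycin 10 μM positive, DMSO 0.5% negative; run in parallel with 48 h PbLuc assay at 37 °C, 5% CO2; viability by CellTiter-Glo luminescence, normalized to controls.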

Point of comparison: `CC(C)(O)c1cn(C[C@H]2C[C@@H]3CCN2C[C@@H]3C(=O)N2CCOCC2)nn1`, cytotoxicity at 10 µM 3.49%. Against it:
- CCc1cc(CNC(=O)C2CCC(=O)N(Cc3ccccc3F)C2)on1 (stereo not given) — lower, 1.48%
- O=C(NC[C@H]1OC[C@@H](NCc2cccs2)[C@@H]1O)N1CCOCC1 — lower, -3.53%
- COc1ccc(C)cc1NC(=O)c1c(C)cn(C)c1CC(=O)O — lower, -0.713%
- O=C1CN(C(=O)C2CCCCC2)CC(O)CN1Cc1ccc(Cl)cc1 (stereo not given) — higher, 6.02%
- O=C(COc1coc(CN2CCOCC2)cc1=O)Nc1ccccc1F — lower, -10.7%
- Cc1cc(NCc2ccccc2)nc2[nH]nc(N)c12 — lower, -44%
- Cn1[nH]c(CNc2cccc(Cl)c2)nc1=O — lower, -0.165%
- O=C(NCCc1c[nH]c2ccc(F)cc12)C1(n2cnnn2)CCCCC1 — lower, -1.34%
- CCS(=O)(=O)N1CC(c2nc(-c3ccsc3)no2)C1 — lower, -8.25%
- Cc1nc(N2CCCC2)nc(C)c1NC(=O)c1ccco1 — lower, -7.7%
- CCOCC1COCCC12CCN(C(=O)CC1=CCCCC1)CC2 (stereo not given) — lower, 2.99%
- CC1CCCCN1C(=O)c1nc2c(n1C(C)C)CCN(C(=O)C1CC1)C2 (stereo not given) — higher, 15.4%
- COc1cccc(CC(=O)N2CC[C@@H]3NC(=O)CC[C@@H]32)c1 — lower, -4.04%
- O=C(NC1CCCC1)c1nc2c(o1)CN(CCO)C2 — higher, 13.2%
- CN(C)C(=O)N1CCN(C(=O)c2ccccc2)CC2(CNC(=O)C2)C1 (stereo not given) — higher, 7.19%
- CS(=O)(=O)N1CCCC12CCCN(S(=O)(=O)c1ccc(F)c(F)c1)C2 (stereo not given) — lower, 1.46%
- CCOCc1ncn2c1CN(S(=O)(=O)c1cccs1)CC2 — lower, 0.719%
- Cc1ccc(C(=O)N2CC[C@H]3O[C@@H](c4noc(C)n4)C[C@H]3C2)o1 — lower, 1.92%
- CCOc1cccc(CNc2ccccc2OC)c1O — lower, 0.142%
- CCN(c1ccc(C(=O)NCCCN2CCOCC2)cc1)S(=O)(=O)CC — lower, 1.34%
- CN(C)C(=O)NC1COC2(CCN(Cc3nccn3C)CC2)C1 (stereo not given) — higher, 9.48%
- N#Cc1c(N2CCCCC2)nsc1-c1cccnc1 — higher, 18.8%
- COc1cc2cc(C(=O)O)n(C)c2cc1OC — lower, 1.03%
- CCn1cc(NC(=O)CN2CCC(Oc3ccccc3C)CC2)c(C)n1 — lower, 0.343%
- Cc1cc(N2CCOC(c3ccc(N(C)C)cn3)C2)nc(N)n1 (stereo not given) — higher, 5.62%
- Cc1nccn1[C@@H]1CC[C@@H](N(C)S(=O)(=O)c2ccc(F)cc2)[C@H]1O — lower, -0.535%
- CC(=O)N1CCCC1c1ccc(Br)cn1 (stereo not given) — higher, 4.29%
- Cc1nc(N)cc(C2CCN2CCOc2ccccc2)n1 (stereo not given) — higher, 10%
- Cc1cnc2[nH]c(C(F)(F)F)c(CN3CCOCC3)c2c1 — higher, 11.7%
- c1cc2cc[nH]c2c(CC2CN(Cc3cncs3)C2)n1 — lower, -0.54%
- CC(C)(C)CN1CCC(c2nccnc2Nc2cnccn2)CC1 — lower, -4.98%
- Cn1nc(-c2ccc(F)cc2)cc1C(=O)NCCn1ccnc1 — higher, 3.68%
- Cn1ccc(C(=O)N2CCCC(Cc3cnc4ccccc4c3)C2)n1 (stereo not given) — lower, -6.19%
- Cc1csc2c(=O)n3c(nc12)CCN(C(=O)c1ccnn1C)CC3 — lower, -9.35%
- CN1CCN(Cc2c(-c3ccco3)[nH]c3ncccc23)CC1 — higher, 5.63%
- O=C(C1CCCC1)N1CC2(CCCN(C3COC3)C2)Cc2ccccc21 (stereo not given) — higher, 9.96%
- CCc1ccccc1CNC(=O)CNCC(F)(F)F — higher, 10.6%
- Cc1cc(CN2CCN(Cc3cc(C#N)ccc3F)CC2)no1 — higher, 5.78%
- CC(C)(Oc1ccc(F)cc1)C(=O)NCc1ccco1 — lower, -9.19%
- COC(=O)c1ncccc1N1CCCC1 — lower, -3.1%
- Cc1c(C(=O)N2CCC2(C)C)nnn1-c1cccc2cccnc12 — higher, 4.13%
- CC(C)(C)c1cnc(CN2CCCS2(=O)=O)o1 — lower, 2.07%
- CCCc1n[nH]c(C2CN(CCNC3CCCCC3)CCO2)n1 (stereo not given) — lower, 2.75%
- CC(NC(=O)NC1CCN(CC2CCCC2)CC1)c1nccs1 (stereo not given) — lower, 3.2%
- CC1CN(C(=O)c2nccnc2N)c2ccc(F)cc2O1 (stereo not given) — higher, 4.28%
- CN(Cc1ccsc1)C(=O)c1nc(N2CCCC2)ncc1Cl — lower, -45.5%
- O=C(CCSc1ccccc1F)NCc1cccnc1 — lower, -4.48%
- Cc1ccc(NS(=O)(=O)c2cccc(C#N)c2)c(CN(C)C)c1 — lower, -4.97%
- Cc1cccnc1NC(=O)C1CCCN(c2cccc(C(F)(F)F)n2)C1 (stereo not given) — higher, 4.95%
- Cn1c(NC(=O)CNC(=O)C2CC2)nc2cc(Cl)ccc21 — higher, 3.66%
- N#Cc1ccnc(N2CCN(CC(O)c3c(F)cccc3F)CC2)c1 (stereo not given) — lower, -5.43%
- CCN(CC(=O)NC(C)C)S(=O)(=O)N1CCCCC1C (stereo not given) — lower, -1.14%
- Cc1cc(C)c2c(OCC(=O)N(C)CC(=O)NC(C)C)nn(C)c2n1 — lower, 1.28%
- O=C(Nc1ccc2ncccc2c1)C1CC(=O)N(Cc2ccccn2)C1 (stereo not given) — lower, 3.31%
